Test results as given in ChEMBL document CHEMBL2029334 (Bioorg Med Chem Lett, 2012).
Active and inactive are the calls of the source. No cut-off for these calls is given here.

What was measured:
Cytochrome P450 2C19 = Cytochrome P450 2C19 (Homo sapiens, UniProt P33261); experiment: Inhibition of CYP2C19; type: ADME
[1] = target: Sodium-dependent dopamine transporter (Rattus norvegicus, UniProt P23977); experiment: Displacement of 3H-WIN-35428 from DAT in rat striata after 120 mins
Rattus norvegicus [2] = experiment: Wake promoting activity in rat assessed as total time awake at 100 mg/kg, ip over a period of 3 hrs after dosing; type: functional; details: route intraperitoneal
Canis familiaris = species on record: Canis familiaris; experiment: Wake promoting activity in dog; type: functional, organism-based; details: Canis lupus familiaris
Rattus norvegicus [3] = experiment: Wake promoting activity in rat assessed as total time awake at 30 mg/kg, ip over a period of 3 hrs after dosing; type: functional; details: route intraperitoneal
CYP2C19 = CYP2C19 (Homo sapiens, UniProt P33261); experiment: Inhibition of CYP2C19 at 10 uM; type: ADME
Sequence of CYP2C19 (P33261 whole entry): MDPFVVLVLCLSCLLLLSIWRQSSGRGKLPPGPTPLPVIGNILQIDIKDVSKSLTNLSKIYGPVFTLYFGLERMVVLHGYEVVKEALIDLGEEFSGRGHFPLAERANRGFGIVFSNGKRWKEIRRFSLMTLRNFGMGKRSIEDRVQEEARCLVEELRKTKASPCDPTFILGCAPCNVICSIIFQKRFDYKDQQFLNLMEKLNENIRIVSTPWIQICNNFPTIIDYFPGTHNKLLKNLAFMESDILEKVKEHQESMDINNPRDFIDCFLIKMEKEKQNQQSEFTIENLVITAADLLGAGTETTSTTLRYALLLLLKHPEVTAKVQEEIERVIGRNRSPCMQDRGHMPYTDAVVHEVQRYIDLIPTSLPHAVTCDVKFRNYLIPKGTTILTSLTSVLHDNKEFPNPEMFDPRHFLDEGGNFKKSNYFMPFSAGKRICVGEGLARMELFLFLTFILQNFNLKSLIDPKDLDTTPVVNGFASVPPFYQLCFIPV

Plasma [4] = experiment: Cmax in rat plasma assessed as 9H-fluoren-9-ol at 116 mg/kg, ip; type: ADME, organism-based; design: dose 116 mg/kg, route intraperitoneal; details: in vivo
How it was run: (§1)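 Rats received the parent compound at 116 mg/kg ip in 0.5% methylcellulose/0.2% Tween 80. The metabolite was measured in plasma and brain over time. Cmax is given in ng/g, Tmax in h, and AUC0-t in ng h/g. Values are mean ± SEM, n = 3.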

Plasma [5] = experiment: Tmax in rat plasma assessed as 9H-fluoren-9-ol at 116 mg/kg, ip; type: ADME, organism-based; design: dose 116 mg/kg, route intraperitoneal; details: in vivo; how it was run: as §1
Brain [6] = experiment: Cmax in rat brain assessed as 9H-fluoren-9-ol at 116 mg/kg, ip; type: ADME, organism-based; design: dose 116 mg/kg, route intraperitoneal; details: in vivo; how it was run: as §1
Brain [7] = experiment: Tmax in rat brain assessed as 9H-fluoren-9-ol at 116 mg/kg, ip; type: ADME, organism-based; design: dose 116 mg/kg, route intraperitoneal; details: in vivo; how it was run: as §1
Plasma [8] = experiment: AUC (0 to t) in rat plasma assessed as 9H-fluoren-9-ol at 116 mg/kg, ip; type: ADME, organism-based; design: dose 116 mg/kg, route intraperitoneal; details: in vivo; how it was run: as §1
Brain [9] = experiment: AUC (0 to t) in rat brain assessed as 9H-fluoren-9-ol at 116 mg/kg, ip; type: ADME, organism-based; design: dose 116 mg/kg, route intraperitoneal; details: in vivo; how it was run: as §1
Plasma [10] = experiment: AUC (0 to t) in rat plasma at 116 mg/kg, ip; type: ADME, organism-based; design: dose 116 mg/kg, route intraperitoneal; details: in vivo
[11] = Cmax in rat brain at 116 mg/kg, ip; type: ADME, organism-based; design: dose 116 mg/kg, route intraperitoneal
[12] = Cmax in rat plasma at 116 mg/kg, ip; type: ADME, organism-based; design: dose 116 mg/kg, route intraperitoneal
[13] = Tmax in rat plasma at 116 mg/kg, ip; type: ADME, organism-based; design: dose 116 mg/kg, route intraperitoneal
Brain [14] = experiment: AUC (0 to t) in rat brain at 116 mg/kg, ip; type: ADME, organism-based; design: dose 116 mg/kg, route intraperitoneal; details: in vivo
[15] = Tmax in rat brain at 116 mg/kg, ip; type: ADME, organism-based; design: dose 116 mg/kg, route intraperitoneal
Cytochrome P450 3A4 = Cytochrome P450 3A4 (Homo sapiens, UniProt P08684); experiment: Inhibition of CYP3A4; type: ADME
Sequence of Cytochrome P450 3A4 (P08684 whole entry): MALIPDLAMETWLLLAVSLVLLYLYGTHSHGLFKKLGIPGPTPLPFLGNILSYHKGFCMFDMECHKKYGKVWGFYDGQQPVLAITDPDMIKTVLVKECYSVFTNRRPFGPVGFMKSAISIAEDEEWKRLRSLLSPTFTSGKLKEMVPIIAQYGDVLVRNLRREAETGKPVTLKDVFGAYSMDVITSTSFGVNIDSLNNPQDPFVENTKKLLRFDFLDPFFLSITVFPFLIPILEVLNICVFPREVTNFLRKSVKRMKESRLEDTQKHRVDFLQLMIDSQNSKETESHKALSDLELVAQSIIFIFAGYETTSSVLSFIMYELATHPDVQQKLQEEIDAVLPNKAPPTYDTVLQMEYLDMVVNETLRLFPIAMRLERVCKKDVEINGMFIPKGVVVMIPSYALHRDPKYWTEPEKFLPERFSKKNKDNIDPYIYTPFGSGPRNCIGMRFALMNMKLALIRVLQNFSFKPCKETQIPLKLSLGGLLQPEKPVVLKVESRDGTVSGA

Cytochrome P450 2D6 = Cytochrome P450 2D6 (Homo sapiens, UniProt P10635); experiment: Inhibition of CYP2D6; type: ADME
Sequence of Cytochrome P450 2D6 (P10635 whole entry): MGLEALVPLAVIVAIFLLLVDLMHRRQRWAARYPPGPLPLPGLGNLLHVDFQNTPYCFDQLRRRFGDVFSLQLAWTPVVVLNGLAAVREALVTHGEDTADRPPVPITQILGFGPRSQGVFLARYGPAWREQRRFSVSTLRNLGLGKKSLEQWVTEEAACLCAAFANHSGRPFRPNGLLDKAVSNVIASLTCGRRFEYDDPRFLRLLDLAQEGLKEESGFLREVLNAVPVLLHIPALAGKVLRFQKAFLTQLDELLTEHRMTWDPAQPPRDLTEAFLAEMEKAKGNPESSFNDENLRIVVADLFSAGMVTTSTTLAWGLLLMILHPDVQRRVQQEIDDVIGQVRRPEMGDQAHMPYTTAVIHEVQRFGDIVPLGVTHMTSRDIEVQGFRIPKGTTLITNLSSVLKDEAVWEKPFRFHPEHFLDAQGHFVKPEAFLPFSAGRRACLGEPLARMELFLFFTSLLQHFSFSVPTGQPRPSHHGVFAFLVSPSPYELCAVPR

Plasma [16] = experiment: Plasma concentration in human at efficacious dose; type: ADME, cell-free
Plasma [17] = experiment: Tmax in rat plasma assessed as 9H-fluoren-9-one at 116 mg/kg, ip; type: ADME, organism-based; design: dose 116 mg/kg, route intraperitoneal; details: in vivo; how it was run: as §1
Brain [18] = experiment: Cmax in rat brain assessed as 9H-fluoren-9-one at 116 mg/kg, ip; type: ADME, organism-based; design: dose 116 mg/kg, route intraperitoneal; details: in vivo; how it was run: as §1
Plasma [19] = experiment: AUC (0 to t) in rat plasma assessed as 9H-fluoren-9-one at 116 mg/kg, ip; type: ADME, organism-based; design: dose 116 mg/kg, route intraperitoneal; details: in vivo; how it was run: as §1
Plasma [20] = experiment: Cmax in rat plasma assessed as 9H-fluoren-9-one at 116 mg/kg, ip; type: ADME, organism-based; design: dose 116 mg/kg, route intraperitoneal; details: in vivo; how it was run: as §1
Brain [21] = experiment: Tmax in rat brain assessed as 9H-fluoren-9-one at 116 mg/kg, ip; type: ADME, organism-based; design: dose 116 mg/kg, route intraperitoneal; details: in vivo; how it was run: as §1
Brain [22] = experiment: AUC (0 to t) in rat brain assessed as 9H-fluoren-9-one at 116 mg/kg, ip; type: ADME, organism-based; design: dose 116 mg/kg, route intraperitoneal; details: in vivo; how it was run: as §1

Sequence of Cytochrome P450 2C19 (P33261 whole entry): as the sequence (P33261 whole entry) above
Sequence of Sodium-dependent dopamine transporter (P23977 whole entry): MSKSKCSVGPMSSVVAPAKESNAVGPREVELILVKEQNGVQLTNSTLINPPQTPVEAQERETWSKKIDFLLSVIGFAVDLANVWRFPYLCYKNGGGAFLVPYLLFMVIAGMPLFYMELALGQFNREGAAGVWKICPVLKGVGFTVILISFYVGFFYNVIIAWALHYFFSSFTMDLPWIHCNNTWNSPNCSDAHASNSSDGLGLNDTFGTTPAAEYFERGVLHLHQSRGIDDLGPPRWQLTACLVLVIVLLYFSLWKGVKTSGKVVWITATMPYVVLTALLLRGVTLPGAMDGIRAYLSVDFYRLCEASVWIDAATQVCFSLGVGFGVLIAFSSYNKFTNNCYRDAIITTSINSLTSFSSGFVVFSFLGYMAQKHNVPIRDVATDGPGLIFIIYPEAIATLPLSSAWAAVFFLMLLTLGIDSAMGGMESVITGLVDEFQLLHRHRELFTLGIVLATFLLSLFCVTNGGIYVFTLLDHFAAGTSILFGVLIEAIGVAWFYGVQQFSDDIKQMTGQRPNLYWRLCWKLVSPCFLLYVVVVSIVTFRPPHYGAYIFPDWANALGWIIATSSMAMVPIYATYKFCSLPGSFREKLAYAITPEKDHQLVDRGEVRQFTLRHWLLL

Row | SMILES | IC50 (Cytochrome P450 2C19) [µM] | IC50 [1] [µM] | Time (Rattus norvegicus [2]) [min] | Activity (Canis familiaris) | also measured
1 | CCN(CC)C(=O)C[S+]([O-])C1c2ccccc2-c2ccccc21 (racemic) | > 100 | > 100 | 99 | inactive | 
2 | O=C(C[S+]([O-])C1c2ccccc2-c2ccccc21)N1CCNCC1 (racemic) | > 100 | > 100 |  | inactive | Time (Rattus norvegicus [3]): 119 min
3 | O=C(C[S+]([O-])C1c2ccccc2-c2ccccc21)N1CCOCC1 (racemic) |  | > 100 |  | inactive | Time (Rattus norvegicus [3]): 158 min; inhibition at 10 µM (CYP2C19): 30%
4 | NC(=O)C[S+]([O-])C1c2ccccc2-c2ccccc21 (racemic) | > 100 | > 100 | 116 | inactive | 
5 | O=C(C[S+]([O-])C1c2ccccc2-c2ccccc21)NCCO (racemic) | > 100 | > 100 | 167 | inactive | 
6 | OC1c2ccccc2-c2ccccc21 |  | 9 | 163 |  | Cmax (Plasma [4]): 263 ng/g; Tmax (Plasma [5]): 120 min; Cmax (Brain [6]): 4384 ng/g; Tmax (Brain [7]): 48 min; AUCt (Plasma [8]): 1081 ng·h/g; AUCt (Brain [9]): 11639 ng·h/g
7 | CC(=O)N1CCN(C(=O)C[S+]([O-])C2c3ccccc3-c3ccccc32)CC1 (racemic) | > 100 | > 100 |  | inactive | AUCt (Plasma [10]): 7501 ng·h/g; Cmax [11]: 416 ng/g; Cmax [12]: 6290 ng/g; Time (Rattus norvegicus [3]): 146 min; Tmax [13]: 48 min; AUCt (Brain [14]): 295 ng·h/g; Tmax [15]: 48 min
8 | NC(=O)[C@H](CO)NC(=O)C[S+]([O-])C1c2ccccc2-c2ccccc21 (mixture of isomers) | > 100 | > 100 | 136 | inactive | 
9 | NC(=O)C[S+]([O-])C(c1ccccc1)c1ccccc1 (racemic) [MODAFINIL] |  |  | 117 | inactive | inhibition (INH) (Cytochrome P450 3A4): Not Active; inhibition (INH) (Cytochrome P450 2D6): Not Active; concentration (Plasma [16]): > 30 µM
10 | CNC(=O)C[S+]([O-])C1c2ccccc2-c2ccccc21 (racemic) |  | > 100 | 83 | inactive | inhibition at 10 µM (CYP2C19): 48%
11 | NC(=O)CNC(=O)C[S+]([O-])C1c2ccccc2-c2ccccc21 (racemic) | > 100 | > 100 | 140 | inactive | 
12 | NC(=O)[C@@H]1CCCN1C(=O)C[S+]([O-])C1c2ccccc2-c2ccccc21 (mixture of isomers) | > 100 | > 100 | 169 | inactive | 
13 | O=C1c2ccccc2-c2ccccc21 |  |  |  |  | Tmax (Plasma [17]): 72 min; Cmax (Brain [18]): 971 ng/g; AUCt (Plasma [19]): 939 ng·h/g; Cmax (Plasma [20]): 255 ng/g; Tmax (Brain [21]): 48 min; AUCt (Brain [22]): 2349 ng·h/g
14 | C[C@H](NC(=O)C[S+]([O-])C1c2ccccc2-c2ccccc21)C(N)=O (mixture of isomers) | > 100 | > 100 | 151 | inactive | 
15 | CC1([S+]([O-])CC(N)=O)c2ccccc2-c2ccccc21 (racemic) |  | > 100 | 71 |  | inhibition at 10 µM (CYP2C19): 26%
